Only some compounds are listed: those with a hit (about 1.5% of all), similar ones and a draw of the others.
CSN inh – CSN deneddylation inhibition; Purified CSN, SCF-Nedd8-OG deneddylation, fluorescence polarization; inhibition, % at 12.5 µM; 0.38% of 360,000 active; AID 651999; Q92905;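 active means pattern-corrected inhibition above about 35%, with an unprinted fluorescence ratio check between 0.5 and 1.5, limit read from the data, passing the limit was not always enough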
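Assay system: Purified human Csn5 enzyme expressed in HEK293T cells | Amount: Enzyme 0.24 nM | Measured by: Fluorescence polarization readout | Medium: Tris/NaCl/DTT buffer, pH 7.5 | Compound dosing: One concentration, 12.5 µM, 0.25% DMSO | Times: 90 min incubation of compound, enzyme and substrate at room temperature | Control set: no-enzyme wells high, enzyme-with-substrate wells low | Read-out: % inhibition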
NR1D1 modulator – Rev-erb alpha (human) modulation; P20393; Rev-erbα–FITC-DNA binding, fluorescence polarization, 90 min; activity, % at 10 µM; 0.79% of 370,000 active;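 active means activity above about 14%, limit read from the data; passing the limit was not always enough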
aDG glyco up – increases alpha dystroglycan glycosylation; Pro5-aDG cells, alpha-DG glycosylation AlphaScreen (IIH6); 0% Pro5, 100% B10-LARGE cell signal; activation, % at 10 µM; 0.22% of 360,000 active;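 active means activation of at least 8% versus controls, or a plate z-score of at least 8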;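 further: Pro5 are CHO cells carrying HIG-tagged alpha-DG that lacks glycosylation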
HNF4A DNA FP – change in binding of human HNF4 alpha to DNA. 0.3% of 360,000 active. HNF4a-FITC DNA binding, fluorescence polarization, 1 h. P41235. activity change, % at 10 µM. AID 1224865; in the data active means activity change above about 30%, passing the limit was not always enough
Target sequence (P41235 whole entry, looked up): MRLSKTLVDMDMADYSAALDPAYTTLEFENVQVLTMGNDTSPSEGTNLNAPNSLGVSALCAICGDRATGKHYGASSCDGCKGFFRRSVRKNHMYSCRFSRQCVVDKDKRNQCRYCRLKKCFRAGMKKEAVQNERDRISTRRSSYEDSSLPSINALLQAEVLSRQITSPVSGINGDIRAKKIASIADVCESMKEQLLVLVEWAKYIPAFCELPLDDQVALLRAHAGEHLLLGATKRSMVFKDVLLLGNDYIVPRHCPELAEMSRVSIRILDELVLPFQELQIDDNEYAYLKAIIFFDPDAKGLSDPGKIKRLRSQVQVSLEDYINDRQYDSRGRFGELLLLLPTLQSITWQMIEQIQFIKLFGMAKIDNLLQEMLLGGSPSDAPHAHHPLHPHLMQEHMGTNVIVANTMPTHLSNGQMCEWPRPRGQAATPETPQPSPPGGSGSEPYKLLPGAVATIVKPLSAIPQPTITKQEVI
NR1D1 mod conf – confirmation of modulators of human Rev-erb alpha DNA binding | shares compounds with NR1D1 modulator | AID 1259319 | Rev-erb alpha FITC-DNA binding, fluorescence polarization, 90 min | activation, % at 25 µM | 61% of 3,000 active;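 active means activation at or above a set limit, or at least 3 SD above the negative control mean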
RORg counter – RORgamma DNA-binding activity, dose-response counter-screen | shares compounds with NR1D1 modulator | purified RORgamma protein-FITC-DNA binding, fluorescence polarization | IC50, µM | 8% of 910 active | AID 1259320;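 active means Compounds whose fitted half-maximal concentration for disrupting protein-DNA binding is below 10 micromolar; the record names Rev-erb in its text, so the target is in doubt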
A number is an active result.

COc1cccc(CN(C)C(=O)c2cccc(S(=O)(=O)N3CCN(c4ccccc4)CC3)c2)c1OC was read as CSN inh inactive, NR1D1 modulator inactive, aDG glyco up inactive and HNF4A DNA FP inactive.
Cc1ccccc1OCC(=O)Nc1sc(C(=O)Nc2cccc(C)c2C)c(C)c1C#N was read as CSN inh inactive, NR1D1 modulator 54.0, aDG glyco up inactive, HNF4A DNA FP inactive and NR1D1 mod conf 23.2.
Screening COc1ccc(/C=N\NC(=O)c2ccc([N+](=O)[O-])cc2)cc1COc1c(F)c(F)cc(F)c1F returned CSN inh inactive, NR1D1 modulator inactive, aDG glyco up inactive and HNF4A DNA FP inactive.
For CC(=O)c1cnc2c(-c3cccc(Br)c3)cnn2c1C the results were CSN inh inactive, NR1D1 modulator 30, aDG glyco up inactive, HNF4A DNA FP inactive, NR1D1 mod conf 34 and RORg counter inactive.
`COC(=O)c1cccc(Cn2ccc3ccc(-c4ccc5ccn(C(=O)c6ccc(C)cc6)c5c4)cc32)c1` gave NR1D1 modulator 45.8, NR1D1 mod conf 63.9 and RORg counter inactive.
`Fc1cccc2sc(Nc3nc4ccccc4s3)nc12` gave CSN inh inactive, NR1D1 modulator 39.8, aDG glyco up inactive, HNF4A DNA FP inactive, NR1D1 mod conf 35.3 and RORg counter inactive.
COc1ccc(NC(=O)c2ccc(C(=O)c3cc(OC)ccc3OC)cc2)cc1 was read as CSN inh inactive, NR1D1 modulator 46, aDG glyco up inactive, HNF4A DNA FP inactive, NR1D1 mod conf 33 and RORg counter inactive.
`c1ccc(-c2cccc(CNc3nc(-c4ccccn4)nnc3-c3ccccc3)c2)cc1` gave NR1D1 modulator inactive.
CCOC(=O)COc1c(Cl)cc(C2NC(=S)NC(c3ccccc3)=C2C(C)=O)cc1OCC (stereo not drawn) was read as CSN inh inactive, NR1D1 modulator 34.1, aDG glyco up inactive, HNF4A DNA FP inactive, NR1D1 mod conf 31.2 and RORg counter inactive.
For O=C(OC12CCCN(C1)/C(=C/c1ccc(Cl)cc1)C2)c1ccc(F)cc1 (stereo not drawn) the results were NR1D1 modulator inactive.
`CCOC(=O)c1cc(-c2ccc3c(c2)OCO3)nc2onc(C)c12` gave CSN inh inactive, NR1D1 modulator 33.2, aDG glyco up inactive, HNF4A DNA FP inactive and NR1D1 mod conf inactive.
O=C(NCc1cccs1)C1CCN(S(=O)(=O)c2ccc([N+](=O)[O-])cc2)CC1 was read as NR1D1 modulator inactive.
Screening C#CCNC(=O)C[C@@H]1C(=O)N(Cc2ccc(OC)cc2)/C2=C/CCCCC[C@@]21C(=O)OCC returned NR1D1 modulator inactive.
Screening Cc1ccc(CNC(=O)c2cc3c(=O)n(C)c4ccccc4c3n2C)cc1 returned CSN inh inactive, NR1D1 modulator 63.1, aDG glyco up inactive, HNF4A DNA FP inactive, NR1D1 mod conf 43.2 and RORg counter inactive.
CCOC(=O)[C@@]12CCCC3=C1N(CCC3)C(=O)[C@H]2CC(=O)NCc1cccs1 was read as NR1D1 modulator inactive.
For CCOC(=O)c1ccc(CNC(=O)CSc2nc(NC(=O)c3ccccc3)c3c(C)c(C)oc3n2)cc1 the results were CSN inh inactive, NR1D1 modulator 27, aDG glyco up inactive, HNF4A DNA FP inactive, NR1D1 mod conf 37 and RORg counter inactive.
`O=C(Nc1ccc(Cl)cc1)C1Cc2c(-c3ccc(Cl)cc3)ccnc2O1` (stereo not drawn) gave CSN inh inactive, NR1D1 modulator inactive, aDG glyco up inactive and HNF4A DNA FP inactive.
Screening CCOc1ccc(CCNC(=O)Cn2ncn3nc(-c4ccc(OC)cc4)cc3c2=O)cc1OCC returned CSN inh inactive, NR1D1 modulator 22.6, aDG glyco up inactive, HNF4A DNA FP inactive and NR1D1 mod conf inactive.
Screening Cc1ccc(-n2nc(C)c3c(-c4cccs4)c(C#N)c(N)nc32)cc1 returned CSN inh inactive, NR1D1 modulator 60.1, aDG glyco up inactive, HNF4A DNA FP inactive and NR1D1 mod conf 30.3.
For CCN(CC)c1ccc(/C=C(\C#N)C(=O)c2ccc(Br)cc2)cc1 the results were CSN inh inactive, NR1D1 modulator 59, aDG glyco up inactive, HNF4A DNA FP inactive, NR1D1 mod conf 70 and RORg counter inactive.
Cc1ccc(-c2nn(C)c(=O)c3ccccc23)cc1S(=O)(=O)N1CCOCC1 was read as CSN inh inactive, NR1D1 modulator inactive, aDG glyco up inactive and HNF4A DNA FP inactive.
For COc1cc(OC)cc(-c2c(Sc3ccccc3)c3cc(-c4ccc(SC)cc4)ccc3n2C)c1 the results were CSN inh inactive, NR1D1 modulator 29.1, aDG glyco up inactive, HNF4A DNA FP inactive, NR1D1 mod conf 34.5 and RORg counter inactive.
`c1ccc(Cn2ccc3ccc(-c4ccc5ccn(Cc6cccc(-c7ccsc7)c6)c5c4)cc32)cc1` gave NR1D1 modulator 30.7 and NR1D1 mod conf 16.5.
Screening CCOC(=O)c1nn(-c2ccc(F)cc2)c(=O)cc1OCC(=O)Nc1cccc(C)c1 returned CSN inh inactive, NR1D1 modulator 101, aDG glyco up inactive, HNF4A DNA FP inactive, NR1D1 mod conf 93 and RORg counter inactive.
Cc1cc(=O)oc2cc(OCC(=O)N3CCCc4ccccc43)ccc12 was read as CSN inh inactive, NR1D1 modulator inactive, aDG glyco up inactive and HNF4A DNA FP inactive.
`COc1ccc(CCNC(=O)Nc2ccc3c(c2)[C@]2(CC(=O)N(CC(C)C)C2c2ccccc2)C(=O)N3C)cc1OC` (stereo partly drawn) gave NR1D1 modulator inactive.
`CN(C)c1ccc(/C=C(/C#N)C(=O)NCc2ccccc2)o1` gave CSN inh inactive, NR1D1 modulator 32.8, aDG glyco up inactive, HNF4A DNA FP inactive and NR1D1 mod conf inactive.
Screening CC(COc1cc(F)cc(F)c1)CN1CCC(C(O)(c2ccccc2)c2ccccc2)CC1 (stereo not drawn) returned NR1D1 modulator inactive.
`O=C(C=Cc1ccccc1)c1ccc([N+](=O)[O-])cc1` gave CSN inh inactive, NR1D1 modulator inactive, aDG glyco up inactive and HNF4A DNA FP inactive.
`COCCn1c(-c2ccc(Cl)cc2Cl)nc2c(c(=O)c3ccccc3n2C)c1=O` gave CSN inh inactive, NR1D1 modulator 64.5, aDG glyco up inactive, HNF4A DNA FP inactive and NR1D1 mod conf 23.0.
Screening CCCCNc1ccc(C(CC(N)=O)NC(=O)Cc2ccc(Br)cc2)cc1[N+](=O)[O-] (stereo not drawn) returned CSN inh inactive, NR1D1 modulator inactive, aDG glyco up inactive and HNF4A DNA FP inactive.
For C#CCNC(=O)C[C@@H]1C[C@@](CCC(=O)OCC)(C(=O)OCC)C2=CCCCN2C1=O the results were NR1D1 modulator inactive.
Screening CSc1ccc(/C=C(\C#N)C(=O)Nc2cccc(C)c2)cc1 returned CSN inh inactive, NR1D1 modulator 22, aDG glyco up inactive, HNF4A DNA FP inactive and NR1D1 mod conf inactive.

Screening data as filed in PubChem.
